Screens (PubChem)
Compounds with a hit are over-represented: about 2.1% of the library has one in this group of screens.
eIF4H FP inh = inhibitors of RNA binding by human eIF4H. eIF4H fluorescence polarization binding assay. inhibition, % at 35 µM. actives 0.94% (n = 290,000);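 note: calls also rest on retests at 20 µM and on dose response follow-up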
NS3 helicase inh = HCV NS3 helicase inhibition | NS3 helicase DNA unwinding, Cy5 molecular beacon fluorescence | inhibition, % at 10.9 µM | actives 0.56% (n = 290,000);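 active = inhibition above the mean of all tested compounds plus 3 SD, set per campaign, cut at about 35% in these data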;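 note: 0% = DMSO wells and 100% = thioflavine S control wells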
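Measured by: Cy5 fluorescence, 0 and 60 min reads / Assay system: NS3 helicase fragment of HCV / Control set: low DMSO, high thioflavine S at 110 µM / Times: 1 h reaction at 25 °C, ATP-initiated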
PABP1 MLLE inh = blocks PAM2 peptide binding to the PABP1 MLLE domain | AID 588489 | inhibition, % at 20 µM | GST-MLLE / FITC-PAM2 fluorescence polarization | actives 0.36% (n = 360,000); in the data active = inhibition above about 35%, passing the limit was not always enough;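 note: plate controls were DMSO wells with GST-MLLE for no effect and wells lacking GST-MLLE protein for full effect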
Target sequence (P11940 whole entry, looked up, the tested form may be a part): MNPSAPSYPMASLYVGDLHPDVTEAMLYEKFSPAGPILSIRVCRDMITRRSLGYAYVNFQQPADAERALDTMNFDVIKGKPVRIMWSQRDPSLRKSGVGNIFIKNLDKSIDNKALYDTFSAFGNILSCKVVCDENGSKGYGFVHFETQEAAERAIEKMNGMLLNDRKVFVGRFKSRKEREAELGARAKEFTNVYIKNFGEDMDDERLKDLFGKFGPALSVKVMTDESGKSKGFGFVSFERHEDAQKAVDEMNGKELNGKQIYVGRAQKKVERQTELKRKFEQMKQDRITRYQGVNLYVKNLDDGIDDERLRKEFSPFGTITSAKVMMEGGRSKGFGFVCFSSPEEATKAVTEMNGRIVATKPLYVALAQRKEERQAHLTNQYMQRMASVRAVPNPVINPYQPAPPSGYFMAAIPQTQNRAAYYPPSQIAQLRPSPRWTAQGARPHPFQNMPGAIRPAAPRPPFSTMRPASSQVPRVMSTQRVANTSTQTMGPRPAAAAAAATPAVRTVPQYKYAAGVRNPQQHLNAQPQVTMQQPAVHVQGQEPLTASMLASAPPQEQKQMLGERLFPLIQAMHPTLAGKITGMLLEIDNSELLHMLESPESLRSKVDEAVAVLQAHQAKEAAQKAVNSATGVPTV
ZTA DNA inh = ZTA (EBV) inhibition in EBNA-1 counter-screen | inhibition, % at 11 µM | P03206 | ZTA-DNA binding, fluorescence polarization | actives 0.15% (n = 320,000); in the data active = inhibition above about 33%
PABP polyA inh = PABP-poly(A) binding inhibition | actives 1% (n = 290,000) | P11940 | inhibition, % at 35 µM | PABP-poly(A) RNA binding, fluorescence polarization | AID 2014;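 note: calls also rest on retests at 20 µM and on dose response follow-up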
EBNA-1 inh = blocks EBNA-1 binding to DNA; EBNA-1 DNA binding, fluorescence polarization; inhibition, % at 14.8 µM; actives 0.34% (n = 300,000); AID 1950; in the data active = inhibition above about 28%
EBNA-1 inh conf = EBNA-1 (EBV) inhibition, confirmation; inhibition, % at 14.8 µM; AID 2292; Recombinant EBNA-1 DBD, Cy5-DNA fluorescence polarization; actives 35% (n = 830); shares compounds with EBNA-1 inh;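 active = mean inhibition across replicates above a set limit taken from the earlier primary screen, cut at about 28% in these data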;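 note: plate controls were EBNA-1 protein with DMSO for no effect and wells lacking EBNA-1 for full effect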
ZTA counter trip = counter-screen for EBNA-1 inhibitors: Epstein-Barr virus ZTA inhibitors, triplicate; Zta-ZRE DNA binding, Cy5 fluorescence polarization; inhibition, % at 11.1 µM; 830 tested, under 10 active; AID 2328; shares compounds with EBNA-1 inh;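 active = mean inhibition over triplicates above a set limit taken from the primary EBNA-1 screen, cut at about 37% in these data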;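 note: purified full length Zta protein with Cy5 labeled ZRE DNA probe; 0% = Zta with DMSO and 100% = wells lacking Zta protein; inhibitors lower polarization by freeing the labeled DNA probe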
* hit, by the source's call; nt = no result given. Unless noted, the rule behind the calls is not given here.

SMILES | eIF4H FP inh | NS3 helicase inh | PABP1 MLLE inh | ZTA DNA inh | PABP polyA inh | EBNA-1 inh | EBNA-1 inh conf | ZTA counter trip
CCOC(=O)CC1=CSC2=NS(=O)(=O)CCN12 | -1 | -3 | 7 | -10 | 4 | 1 | nt | nt
CS(=O)(=O)N1CCN(c2ccc(NC(=O)C(c3ccccc3)c3ccccc3)cc2)CC1 | -3 | -10 | 13 | 7 | -11 | 2 | nt | nt
COc1cccc(-c2c(C(=O)N/N=C(\C)c3ccc(Cl)s3)nnn2-c2nonc2N)c1 | -14 | 24 | -4 | -6 | 7 | 35* | 6 | -7
Cc1cc(C(=O)OCC(=O)c2ccc(Br)s2)no1 | 6 | 5 | -6 | 2 | 4 | 0 | nt | nt
CCOC(=O)c1c(NC(=O)C2C3C=CC(CC3)C2C(=O)O)sc(C)c1C (configuration not stated) | 7 | 3 | 23 | 19 | 1 | 1 | nt | nt
CS(=O)(=O)/C(C#N)=C/c1cccn1S(=O)(=O)c1ccccc1 | -8 | 0 | -2 | -7 | -8 | -4 | nt | nt
O=C(c1ccccc1F)N1CCN(S(=O)(=O)c2ccc(S(=O)(=O)N3CCCCCC3)cc2)CC1 | -13 | -1 | 4 | 3 | 1 | 31* | 33* | -6
Cc1ccc(/C=C2/NC(=O)N(Cc3ccccc3)C2=O)o1 | 33 | 23 | -38 | 0 | -4 | 5 | nt | nt
CCOc1ccc(/C=N/NC(=O)c2nnn(-c3nonc3N)c2-c2ccc(OCC)cc2)cc1 | 3 | 7 | 12 | -8 | -3 | 35* | 1 | -1
COCCCNC(=O)c1ccc(Cn2c(=O)c3ccccc3n(Cc3ccccc3C#N)c2=O)cc1 | -4 | -2 | 4 | 6 | 0 | 33* | 11 | 1
NS(=O)(=O)c1ccc(-c2ccc(C=O)o2)cc1 | -4 | -3 | -16 | -6 | -2 | -7 | nt | nt
CC(=O)Nc1ccccc1-c1nnn(CC(=O)Nc2ccc3c(c2)OCCO3)n1 | 2 | 5 | 4 | 10 | 0 | 6 | nt | nt
COC(=O)C(=N/Nc1ccccc1C(=O)OC)/C(C)=N/O | 0 | -2 | 9 | 9 | 2 | 57* | 42* | -2
Cc1c(C#N)c(N)nc2c3c(sc12)NC(=O)CC3c1ccccc1 (configuration not stated) | 2 | 15 | 10 | -23 | 9 | 63* | 25 | -2
Cc1cc(C)n(-c2ccc(C(=O)OCC(=O)NC(c3ccccc3)c3ccccc3)cc2)n1 | 3 | 6 | 1 | 19 | -7 | 32* | 26 | 2
O=C(Nc1cccc(NC(=O)c2cccs2)c1)c1ccc(Br)cc1 | -7 | 3 | -1 | 13 | -4 | 70* | 75* | 9
Cc1ccc(C(=O)OCc2nc3ccccc3s2)o1 | nt | nt | -6 | 8 | nt | 10 | nt | nt
CC1CCN(CCNC(=O)C2CCCN(S(=O)(=O)c3cccc4nsnc34)C2)CC1 (configuration not stated) | -8 | -10 | 3 | 12 | -5 | 4 | nt | nt
Cc1cc(Cl)ccc1OCC(=O)NC(=S)Nc1ccccc1N1CCOCC1 | -12 | 1 | 13 | 14 | 20 | 44* | 38* | 8
COc1ccc(-c2nc(SC(CC(=O)NCCO)c3cccs3)n[nH]2)cc1 (configuration not stated) | 5 | 9 | 4 | 7 | 14 | -4 | nt | nt
Cc1cc(C)n(/N=C/c2c[nH]c3ccccc23)c(=O)c1C#N | -3 | 5 | -7 | -1 | -8 | 28* | 14 | -7
COC(=O)c1cn(NC(=O)Cc2ccc(Cl)cc2)c(=O)c2ccccc12 | -13 | -1 | -8 | 10 | 0 | 7 | nt | nt
Cc1ccc(N(Cc2ccc(C(=O)NC3CCCCC3)cc2)S(C)(=O)=O)cc1C | 2 | -3 | 0 | -4 | 14 | 31* | 34* | -14
CC(=O)Nc1cccc(C(=O)OCc2ccccc2)c1 | 5 | -1 | 12 | -6 | 9 | -4 | nt | nt
Cc1ccc(CC(=O)Nc2ccc(S(=O)(=O)Nc3nccc(C)n3)cc2)cc1 | -13 | 13 | 3 | -11 | -16 | -5 | nt | nt
SMILES | eIF4H FP inh | NS3 helicase inh | PABP1 MLLE inh | ZTA DNA inh | PABP polyA inh | EBNA-1 inh | EBNA-1 inh conf | ZTA counter trip
O=C(CC(Sc1n[nH]c(-c2ccccc2)n1)c1ccccc1)NCc1ccccc1 (configuration not stated) | 1 | -3 | -9 | 2 | 4 | 33* | 10 | 9
COc1ccccc1CNC(=O)COC(=O)c1cnccn1 | -14 | 5 | 14 | 10 | 12 | -2 | nt | nt
Cc1ccc(NC(=O)Cn2c(=O)n(CCCC(=O)NCc3ccco3)c(=O)c3ccccc32)cc1 | -8 | 11 | -10 | -5 | 2 | 38* | 45* | -7
c1csc(-c2nc3ccccn3c2NC2CCCCC2)c1 | 31 | -11 | 0 | -7 | 0 | -5 | nt | nt
COc1cc(C(=O)OCC(=O)Nc2cc(C)on2)cc(OC)c1OC | -13 | -3 | 4 | 6 | -6 | -4 | nt | nt
O=C(N/C(=C/c1ccc(Br)cc1)c1nc2ccccc2[nH]1)c1ccco1 | 0 | -12 | 8 | 18 | 8 | 31* | 82* | 18
O=[N+]([O-])c1ccc(C(=S)N2CCCC2)cc1 | -1 | 8 | 38 | -1 | 2 | -2 | nt | nt
O=C(NCC(F)(F)F)Nc1cccnc1 | 4 | 3 | 1 | -7 | 5 | 80* | 3 | 2
Cc1cc(/C=C2\SC(=S)N(C)C2=O)c(C)n1-c1ccccc1O | nt | nt | -124 | 16 | nt | 35* | 43* | -5
Cc1ccc(S(=O)(=O)N(C)C)cc1NC(=O)COC(=O)CCCOc1ccccc1 | -10 | -2 | -3 | -8 | -7 | 72* | -9 | -1
CCOC(=O)C1(Cc2cccc(OC)c2)CCN(C/C=C/c2ccc(OC)cc2)CC1 | -10 | -57 | 8 | -9 | -13 | -13 | nt | nt
CC1CCCC(C)N1S(=O)(=O)c1ccc(NC(=O)CCn2cnc3ccccc3c2=O)cc1 (configuration not stated) | -17 | -3 | -5 | -9 | -8 | 48* | 52* | 2
O=C(CCCCCNc1nc(=S)[nH]c2ccccc12)NCCc1ccc(Cl)cc1 | -11 | -7 | -113 | 3 | 10 | 66* | 68* | 2
CCCC(=O)OCCNc1cc(Sc2nccn2C)c2nonc2c1[N+](=O)[O-] | 10 | -9 | 18 | 1 | 5 | 2 | nt | nt
COCCCNC(=O)c1c(N)n(-c2ccc(S(N)(=O)=O)cc2)c2nc3ccccc3nc12 | 2 | 2 | -2 | 25 | -5 | 113* | 65* | -13
O=C(NCc1ccc(-c2nc3ccccc3s2)cc1)c1cc2ccccc2o1 | 0 | -2 | 2 | 3 | 2 | 28* | 3 | 5
O=C(c1ccc(CN2CCc3ccccc3C2)cc1)N1CCc2ccccc2C1 | 0 | 5 | 10 | 2 | -5 | 38* | -16 | -5
Cc1nc(NC(=O)CSc2nnnn2Cc2ccccc2)sc1C | 2 | 2 | -8 | -7 | 2 | -7 | nt | nt
